This is a sample that favours compounds with a hit; in the whole collection about 1.6% have one here.
MBD2 inh – blocks human MBD2 binding to methylated DNA. Q9UBB5. TR-FRET, MBD2 binding to methylated oligonucleotide. inhibition, % at 4.4 µM. actives 0.31% (n = 370,000); in the data active = inhibition above about 13%
LEDGF integ inh – blocks HIV-1 LEDGF/p75-dependent DNA integration; TR-FRET IN-LEDGF/p75 DNA integration, Eu/Cy5; inhibition, % at 3.7 µM; actives 0.64% (n = 370,000);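 active = inhibition above the screen-wide mean plus 3 SD, cut at about 13% in these data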;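 note: signal is the Cy5 over europium emission ratio at 671 and 618 nm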
UHRF1 MBD2 ctr – blocks human UHRF1 binding to methylated DNA; inhibition, % at 4.4 µM; Q96T88; UHRF1 binding to methylated oligo, TR-FRET; actives 0.75% (n = 370,000); AID 687016; in the data active = inhibition above about 21%;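 note: UHRF1 SRA domain binding a hemimethylated CpG hairpin DNA probe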
Target sequence (Q96T88 whole entry, looked up, the tested form may be a part): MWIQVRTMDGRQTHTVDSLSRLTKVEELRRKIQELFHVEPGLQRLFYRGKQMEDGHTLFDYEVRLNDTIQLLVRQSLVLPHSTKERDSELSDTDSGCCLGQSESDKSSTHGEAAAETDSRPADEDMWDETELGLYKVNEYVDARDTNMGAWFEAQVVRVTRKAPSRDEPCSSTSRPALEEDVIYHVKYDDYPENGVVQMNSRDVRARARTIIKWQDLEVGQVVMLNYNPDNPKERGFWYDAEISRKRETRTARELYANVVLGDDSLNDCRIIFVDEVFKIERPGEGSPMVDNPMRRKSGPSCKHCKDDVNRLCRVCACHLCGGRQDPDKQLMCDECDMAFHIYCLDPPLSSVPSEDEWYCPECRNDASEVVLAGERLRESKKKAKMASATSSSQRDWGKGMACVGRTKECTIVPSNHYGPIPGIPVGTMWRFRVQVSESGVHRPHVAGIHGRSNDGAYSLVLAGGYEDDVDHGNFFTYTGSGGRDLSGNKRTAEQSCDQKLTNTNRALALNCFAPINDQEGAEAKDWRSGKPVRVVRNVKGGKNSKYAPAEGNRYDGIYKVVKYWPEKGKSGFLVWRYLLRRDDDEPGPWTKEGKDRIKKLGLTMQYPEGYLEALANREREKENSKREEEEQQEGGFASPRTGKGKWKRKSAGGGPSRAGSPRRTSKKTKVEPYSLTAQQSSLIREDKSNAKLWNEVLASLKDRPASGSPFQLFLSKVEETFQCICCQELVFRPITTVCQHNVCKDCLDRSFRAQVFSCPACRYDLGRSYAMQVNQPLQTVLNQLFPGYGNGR
TDP2 inh – blocks human TDP2 phosphodiesterase activity. AID 720702. inhibition, % at 12.8 µM. O95551. actives 0.34% (n = 370,000). recombinant TDP2, T5PNP hydrolysis, p-nitrophenol absorbance 415 nm;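 active = inhibition above the mean of all tested compounds plus 3 SD, set per campaign, cut at about 25% in these data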
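Test system: human TDP2 enzyme; Input: 120 nM TDP2 per well; Buffer or medium: Mg2+-containing Tris-HCl buffer, pH 7.5; Reagent: 5 mM T5PNP; Dosing: 12.8 µM single point, 1% DMSO; Incubation: reaction 2 h, 37 °C; Detection: p-Nitrophenol epi absorbance; Read-out: % inhibition relative to enzyme-containing and enzyme-free wells; Replicates: single well per compound.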
IN multimer act – activates HIV-1 integrase multimerization in LEDGF counter-screen | shares compounds with LEDGF integ inh | activation, % at 7.7 µM | actives 17% (n = 2,000) | TR-FRET HIV-1 integrase multimerization, biochemical; in the data active = activation above about 8.9%
TR-FRET interf – counter-screen for LEDGF/p75 integration inhibitors: TR-FRET optical interference | shares compounds with LEDGF integ inh | TR-FRET optical interference counterscreen, HIV-1 IN multimerization | inhibition, % at 7.7 µM | 2,000 tested, under 10 active | AID 1053135;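 active = inhibition above the mean over all tested compounds plus 3 SD, which no compound reached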
IN-LEDGF confirm – LEDGF/p75-dependent HIV-1 integration inhibition, confirmation; TR-FRET LEDGF/p75-dependent HIV-1 integration, biochemical; inhibition, % at 3.7 µM; shares compounds with LEDGF integ inh; AID 1053136; actives 36% (n = 2,000); in the data active = inhibition above about 14%
A number is an active result; - = inactive; . = no result shown.

SMILES	MBD2 inh	LEDGF integ inh	UHRF1 MBD2 ctr	TDP2 inh	IN multimer act	TR-FRET interf	IN-LEDGF confirm
CCN(CC)S(=O)(=O)c1ccc(N2CCN(S(=O)(=O)c3ccccc3C#N)CC2)nc1	-	-	-	-	.	.	.
O=C1C=CC(=O)c2c(O)c(N3CCN(CCOCCO)CC3)c(Br)c(O)c21	-	49.5	40.1	-	99.0	-	82.6
COC(=O)[C@]1(C)N[C@H](CN(C)S(=O)(=O)c2ccc(C(F)(F)F)cc2)[C@@H]2C(=O)N(C)C(=O)[C@@H]21	-	36	-	-	-	-	-
O=C(NCCCN1CCOCC1)c1ccc2c(c1)N(Cc1ccccc1)C(=O)c1ccccc1S2=O (stereo not given)	-	-	-	-	.	.	.
O=C(COc1ccc(Cl)cc1)Nc1ncc([N+](=O)[O-])s1	-	-	-	-	.	.	.
CCc1nc(SCC(=O)N2CCc3ccccc32)c2oc3ccccc3c2n1	-	14.2	-	-	-	-	-
Cc1ccc(C(=O)CC2(O)C(=O)N(Cc3ccc4c(c3)OCO4)c3ccccc32)cc1 (stereo not given)	-	-	-	-	.	.	.
COc1cc2nc(NC(=O)c3ccccc3)sc(=O)c2cc1OC	-	-	-	-	.	.	.
O=c1cc(-c2ccccc2)oc2cc(O)c(O)c(O)c12	-	30	-	-	-	-	26
Cc1c(C(=O)N2CCCCC2)c(S(=O)(=O)N(C)Cc2ccccc2)c(C)n1C	-	-	-	-	.	.	.
Cc1cccc(NC(=O)CSCC(=O)Nc2cc(Cl)ccc2N2CCN(C)CC2)c1	-	-	-	-	.	.	.
CCC(CC)C(=O)N(C)c1c(C)nc2c(OCc3ccc(C#N)cc3)cccn12	-	15	-	-	-	-	-
CC(C)Cc1cc(C(=O)Nc2cc(Cl)ccc2Cl)no1	-	-	-	-	.	.	.
O=C(c1ccco1)N1CCn2cccc2C1c1ccccc1 (stereo not given)	-	-	-	-	.	.	.
CC[C@@H](C)CN1C(=O)N[C@@H](c2ccccc2)C(C(C)=O)=C1C	-	18	-	-	-	-	19
CC1=CC(=O)C=CC1=Nc1ccc(N(C)C)cc1	-	27.0	-	-	-	-	-
COc1ccc(Nc2ncc(C(=O)N3CCN(c4ccc(F)cc4)CC3)c3ccccc23)cc1	-	14.0	-	-	-	-	-
N=C1/C(=C\c2coc3ccccc3c2=O)C(=O)N=C2SC(c3ccncc3)=NN12	-	25.4	-	-	-	-	61.6
COCCCN1C(=O)N(c2ccccc2)C(=O)C1CC(=O)Nc1ccc(F)cc1 (stereo not given)	-	-	-	-	.	.	.
O=c1[nH]c(CN2CCc3ccccc32)nc2scc(-c3cccs3)c12	-	18	-	-	-	-	-
O=C(Nc1c[nH]c(=O)[nH]c1=O)c1ccc2c(c1)C(=O)N(c1cccc([N+](=O)[O-])c1)C2=O	-	-	-	-	.	.	.
COc1ccc(-c2ccc(=O)n(Cc3ccccc3)n2)cc1	-	-	-	-	.	.	.
O=C1OC(c2ccccc2)=N/C1=C\C=C\c1ccccc1[N+](=O)[O-]	-	-	-	-	.	.	.
Cc1ccc(CNC(=O)CN(C(=O)C2(C)CC(=O)N=C3C=CC=CN32)c2ccccc2)cc1 (stereo not given)	-	-	-	-	.	.	.
NC(c1csc(Nc2cc(Oc3ccccc3)ncn2)n1)C1CCCCC1 (stereo not given)	-	13.4	-	-	-	-	-
SMILES	MBD2 inh	LEDGF integ inh	UHRF1 MBD2 ctr	TDP2 inh	IN multimer act	TR-FRET interf	IN-LEDGF confirm
C[C@H]1C(C(=O)N(C)C2CCCCC2)=Cc2c(n(-c3ccc(F)cc3)c(=O)n2CCCOc2ccccc2)C=C1c1ccccc1	-	44	-	-	-	-	17
COc1ccccc1Nc1nc(C)cc(C)c1C(N)=O	-	-	-	-	.	.	.
C(=C\n1nnc2ccccc21)/c1ccc[nH]1	-	27	-	-	-	-	37
CCOC(=O)[C@]12CCCCC/C=C\1N(CCc1ccc(Cl)cc1)C(=O)[C@H]2CC(=O)NCCc1ccccc1OC	-	18.0	-	-	-	-	-
CC(C)c1ccccc1NC(=O)Nc1ccc(F)cc1F	-	-	-	-	.	.	.
CC(=O)Nc1ccc(S(=O)(=O)Nc2ccc(S(=O)(=O)Nc3nc(C)cc(C)n3)cc2)cc1	-	-	-	-	.	.	.
COc1ccccc1NC(=O)Oc1ccc(NC(=O)c2ccco2)cc1	-	-	-	-	.	.	.
COc1ccc(-c2cnc(N)n2CC2CCCO2)cc1 (stereo not given)	-	27.6	-	-	-	-	-
CN(C)CCCNc1cc(O)c2ncccc2c1	-	30	-	-	-	-	40
c1cnc(N2CCN(Cc3ccc4c(c3)OCO4)CC2)nc1	-	-	-	-	.	.	.
CC(=O)Nc1ccc(-c2ccnc3c2CC(C(=O)Nc2ccc(Cl)c(C(F)(F)F)c2)O3)cc1 (stereo not given)	-	37	-	-	-	-	-
CC1OC(OCC2OC(Oc3c(-c4ccc(O)cc4)oc4cc(O)cc(O)c4c3=O)C(O)C(O)C2O)C(O)C(O)C1O (stereo not given)	-	16.7	-	-	30.1	-	47.1
O=C(NCc1ccco1)c1cc(=O)c2ccccc2o1	-	-	-	-	.	.	.
CC(C)=CCC[C@H](C)CC1Cc2[nH]c(=S)[nH]c(=O)c2C(c2ccc(Cl)cc2)O1 (stereo not given in full)	-	-	-	-	.	.	.
COC(=O)c1sccc1N/C=C(\C#N)S(=O)(=O)C(C)(C)C	-	78.8	-	-	-	-	-
COc1ccc(CN2C(=O)c3cccnc3C2Nc2cc(Cl)ccc2OC)cc1 (stereo not given)	-	15.2	-	-	-	-	22.9
CC(=O)N1CCN(c2nc(-c3ccco3)c3c(c2C#N)CC(C)(C)SC3)CC1	-	21.9	-	-	-	-	18.5
Oc1ccc(-c2cn3c(n2)SCC3)cc1O	-	52.1	-	-	72.4	-	58.5
CCn1c(SCC(=O)OCc2ccccc2)nnc1-c1ccco1	-	19.0	-	-	-	-	-
Cc1cc(C=O)c(C)n1-c1cccc(C(=O)O)c1	-	-	-	-	.	.	.
O=S(=O)(O)c1cc(Cl)cc(N=Nc2ccc(O)cc2O)c1O	-	72	-	-	14	-	31
COc1ccccc1NC(=O)/C(C#N)=C/C=C/c1ccco1	-	25	-	-	-	-	-
Oc1ccc(NCc2ccccc2OCc2ccccc2)cc1	-	14.2	-	-	15.0	-	24.2
COC(=O)[C@@]12C[C@@H](CC(=O)N3CCN(C(=O)c4ccco4)CC3)C(=O)N(Cc3cccc4ccccc34)C1=CCC(C)(C)C2	-	21.5	-	-	-	-	-
Cc1cccc(N2C(=O)C3C4CC(C(Br)C4Br)C3C2=O)n1 (stereo not given)	-	-	-	-	.	.	.
